Laboratory results taken from ChEMBL document CHEMBL1687940, “Quinazoline sulfonamides as dual binders of the proteins B-cell lymphoma 2 and B-cell lymphoma extra long with potent proapoptotic cell-based activity” (J Med Chem, 2011).
Activity calls are given as the source filed them. No cut-off for these calls is given here.

Columns and labels:
MEF [1] = experiment: Cytotoxicity against mouse mcl-1 deficient MEF cells after 24 hrs by Cell titer glo assay in presence of 10% serum; format: functional, cell-based
Outline: (§1)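 Wild-type (mcl-1 fl/fl) or Mcl-1-deficient mouse embryonic fibroblasts kept in high-glucose DME with asparagine, 2-mercaptoethanol and 10% FCS. Exposed to compound 24 h in medium with 1% or 10% FCS. […] Means ± SEM of three independent experiments.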

MEF [2] = experiment: Cytotoxicity against mouse mcl-1 deficient MEF cells after 24 hrs by Cell titer glo assay in presence of 1% serum; format: functional, cell-based; outline: as §1
MEF [3] = experiment: Cytotoxicity against mouse MEF cells expressing mcl-1 fl/fl after 24 hrs by Cell titer glo assay in presence of 10% serum; format: functional, cell-based; outline: as §1
MEF [4] = experiment: Cytotoxicity against mouse MEF cells expressing mcl-1 fl/fl after 24 hrs by Cell titer glo assay in presence of 1% serum; format: functional, cell-based; outline: as §1
[5] = biological target: Induced myeloid leukemia cell differentiation protein Mcl-1 (Homo sapiens, UniProt Q07820); experiment: Displacement of wild type mBimBH3 from Mcl-1 by solution competition assay
Bcl-2-like protein 2 = biological target: T1, Bcl-2-like protein 2 (Homo sapiens, UniProt Q92843); experiment: Displacement of wild type mBimBH3 from human Bcl-w by solution competition assay
T1 sequence (Q92843 whole entry): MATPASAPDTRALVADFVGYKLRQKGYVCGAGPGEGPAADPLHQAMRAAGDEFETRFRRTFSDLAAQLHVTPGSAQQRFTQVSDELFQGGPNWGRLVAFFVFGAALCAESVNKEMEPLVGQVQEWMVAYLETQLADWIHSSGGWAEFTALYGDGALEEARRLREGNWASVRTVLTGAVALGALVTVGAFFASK

[6] = biological target: Apoptosis regulator Bcl-2 (Homo sapiens, UniProt P10415); experiment: Displacement of wild type mBimBH3 from human Bcl-2 by solution competition assay
Bcl-2-like protein 1 [7] = biological target: T2, Bcl-2-like protein 1 (Homo sapiens, UniProt Q07817); experiment: Displacement of biotinylated Bim-BH3 from GST-tagged Bcl-Xl by AlphaScreen competitive assay
Outline: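 Titration into a mix of GST-tagged Bcl-xL ΔC25 (0.6 nM final) and biotinylated Bim BH3-26 peptide (5.0 nM final), with anti-GST acceptor and streptavidin donor beads (15 μg/mL each). Protein–acceptor and peptide–donor pairs were preincubated 30 min, then added in turn, 4 h at room temperature. DMSO 1.0% final.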

Bcl-2-like protein 1 [8] = biological target: T2, Bcl-2-like protein 1; experiment: Binding affinity to Bcl-Xl assessed as association rate constant by surface plasmon resonance assay
Outline: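 Biacore SPR direct binding. Anti-GST antibody amine-coupled to CM5 chip (~10000 RU); GST-Bcl-xL captured (~1200 RU), fresh protein each cycle. Compound series injected at 90 μL/min, 25 °C; association 95 s, dissociation 240 s. Phosphate/NaCl/EDTA/Tween buffer with 5% DMSO, pH 7.4. Double referencing and DMSO solvent correction; fit to one-to-one model with mass transport for k_a, k_d.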

MEF [9] = experiment: Cytotoxicity against mouse MEF cells expressing mcl-1 fl/fl after 24 hrs by Cell titer glo assay in presence of 10% fetal bovine serum; format: functional, cell-based; outline: as §1
[10] = Cytotoxicity against human NCI-H146 after 48 hrs by MTS assay in presence of 10% human serum; format: functional; settings: NCI-H146, 48 h
Outline: (§2)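 Treated 48 h in medium with 10% human serum. Each concentration run in duplicate, at least three separate times. Viability read by MTS proliferation assay.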

NCI-H889 = experiment: Cytotoxicity against human NCI-H889 after 48 hrs by MTS assay in presence of 10% human serum; format: functional, cell-based; settings: NCI-H889, 48 h; outline: as §2
NCI-H1963 = experiment: Cytotoxicity against human NCI-H1963 after 48 hrs by MTS assay in presence of 10% human serum; format: functional, cell-based; settings: NCI-H1963, 48 h; outline: as §2
MEF [11] = experiment: Cytotoxicity against mouse mcl-1 deficient MEF cells after 24 hrs by Cell titer glo assay in presence of 10% fetal bovine serum; format: functional, cell-based; outline: as §1
MEF [12] = experiment: Cytotoxicity against mouse MEF cells expressing mcl-1 fl/fl at 10 uM after 24 hrs by Cell titer glo assay in presence of 10% fetal bovine serum; format: functional, cell-based

T2 sequence (Q07817 whole entry): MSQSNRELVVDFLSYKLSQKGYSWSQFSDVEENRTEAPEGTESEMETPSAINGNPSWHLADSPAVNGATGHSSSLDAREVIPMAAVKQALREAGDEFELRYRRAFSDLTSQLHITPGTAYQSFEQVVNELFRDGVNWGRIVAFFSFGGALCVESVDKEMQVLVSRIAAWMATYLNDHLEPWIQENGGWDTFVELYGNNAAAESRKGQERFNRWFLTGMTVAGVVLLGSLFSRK
Sequence of Apoptosis regulator Bcl-2 (P10415 whole entry): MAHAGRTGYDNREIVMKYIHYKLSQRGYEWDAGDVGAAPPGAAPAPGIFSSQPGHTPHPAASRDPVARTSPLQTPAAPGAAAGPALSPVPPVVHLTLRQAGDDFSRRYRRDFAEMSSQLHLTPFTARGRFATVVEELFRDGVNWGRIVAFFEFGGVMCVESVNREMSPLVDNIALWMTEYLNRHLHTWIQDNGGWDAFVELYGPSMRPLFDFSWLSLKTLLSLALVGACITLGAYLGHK
Sequence of Induced myeloid leukemia cell differentiation protein Mcl-1 (Q07820 whole entry): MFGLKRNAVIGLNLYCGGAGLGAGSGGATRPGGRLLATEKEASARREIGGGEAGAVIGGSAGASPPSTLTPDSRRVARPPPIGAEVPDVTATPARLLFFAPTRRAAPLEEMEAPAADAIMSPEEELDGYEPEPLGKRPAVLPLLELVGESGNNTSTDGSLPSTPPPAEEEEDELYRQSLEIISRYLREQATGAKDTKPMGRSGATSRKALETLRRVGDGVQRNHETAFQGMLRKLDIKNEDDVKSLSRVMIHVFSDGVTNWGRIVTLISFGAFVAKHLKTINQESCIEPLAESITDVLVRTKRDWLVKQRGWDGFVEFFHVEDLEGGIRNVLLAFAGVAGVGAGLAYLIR

| Compound | EC50 (MEF [1]) | EC50 (MEF [2]) | EC50 (MEF [3]) | EC50 (MEF [4]) | IC50 [5] | IC50 (Bcl-2-like protein 2) | IC50 [6] | IC50 (Bcl-2-like protein 1 [7]) | Ka (Bcl-2-like protein 1 [8]) | EC50 (MEF [9]) | EC50 [10] | EC50 (NCI-H889) | EC50 (NCI-H1963) | EC50 (MEF [11]) | Activity (MEF [12]) |
| --- | --- | --- | --- | --- | --- | --- | --- | --- | --- | --- | --- | --- | --- | --- | --- |
| CN(C)CC[C@H](CSc1ccccc1)Nc1ccc(S(=O)(=O)Nc2ncnc3cc(N4CCN(CC5=C(c6ccc(Cl)cc6)CCC(C)(C)C5)CC4)ccc23)cc1[N+](=O)[O-] | 61 nM | 16 nM | 4300 nM | 1610 nM | > 1000 nM | 540 nM | 12 nM |  |  |  |  |  |  |  |  |
| O=C(NS(=O)(=O)c1ccc(NCCSc2ccccc2)c([N+](=O)[O-])c1)c1ccc(-c2ccc(F)cc2)cc1 |  |  |  |  |  |  |  | 1500 nM |  |  |  |  |  |  |  |
| CN(C)CC[C@H](CSc1ccccc1)Nc1ccc(S(=O)(=O)Nc2ncnc3cc(N4CCN(Cc5ccccc5-c5ccc(Cl)cc5)CC4)ccc23)cc1[N+](=O)[O-] | 110 nM | 40 nM | 5820 nM | 1680 nM | > 1000 nM | 440 nM | 8.7 nM |  | 1.9 ×10⁵ /M/s | 5800 nM | 610 nM | 210 nM | 170 nM | 110 nM |  |
| CC1(C)CCC(c2ccc(Cl)cc2)=C(CN2CCN(c3ccc4c(NS(=O)(=O)c5ccc(N[C@H](CCN6CCOCC6)CSc6ccccc6)c([N+](=O)[O-])c5)ncnc4c3)CC2)C1 | 222 nM | 38 nM | > 10000 nM | > 10000 nM | > 1000 nM | > 1000 nM | 21 nM |  |  |  |  |  |  |  |  |
| CC1(C)CCC(c2ccc(Cl)cc2)=C(CN2CCN(c3ccc(C(=O)NS(=O)(=O)c4ccc(N[C@H](CCN5CCOCC5)CSc5ccccc5)c(S(=O)(=O)C(F)(F)F)c4)cc3)CC2)C1 [NAVITOCLAX] |  |  |  |  |  |  |  |  |  |  | 80 nM | 120 nM | 51 nM |  |  |
| CN(C)CC[C@H](CSc1ccccc1)Nc1ccc(S(=O)(=O)NC(=O)c2ccc(N3CCN(Cc4ccccc4-c4ccc(Cl)cc4)CC3)cc2)cc1[N+](=O)[O-] [ABT 737] | 51 nM | 2.03 nM | > 10000 nM | > 10000 nM |  |  |  |  | 7.9 ×10⁵ /M/s |  |  |  |  | 51 nM | inactive |
| O=[N+]([O-])c1cc(S(=O)(=O)Nc2ncnc3cc(N4CCN(Cc5ccccc5-c5ccc(Cl)cc5)CC4)ccc23)ccc1N[C@H](CCN1CCOCC1)CSc1ccccc1 | 190 nM | 24.8 nM | > 10000 nM | > 10000 nM | > 1000 nM | > 1000 nM | 21 nM |  |  |  | 3700 nM | 1300 nM | 1400 nM |  |  |
| CC1(C)CCC(c2ccc(Cl)cc2)=C(CN2CCN(c3ccc4c(NS(=O)(=O)c5ccc(N[C@H](CCN6CCOCC6)CSc6ccccc6)c(S(=O)(=O)C(F)(F)F)c5)ncnc4c3)CC2)C1 | 328 nM | 37.2 nM | > 10000 nM | > 10000 nM | > 1000 nM | > 1000 nM | 84 nM |  |  |  |  |  |  |  |  |
| CN(C)CC[C@H](CSc1ccccc1)Nc1ccc(S(=O)(=O)Nc2ncnc3cc(N4CCN(Cc5ccccc5-c5ccc(Cl)cc5)CC4)ccc23)cc1S(=O)(=O)C(F)(F)F |  |  |  |  | > 1000 nM | 245 nM | 13 nM |  |  |  |  |  |  |  |  |
| CN(C)CC[C@H](CSc1ccccc1)Nc1ccc(S(=O)(=O)Nc2ncnc3cc(N4CCN(CC5=C(c6ccc(Cl)cc6)CCC(C)(C)C5)CC4)ccc23)cc1S(=O)(=O)C(F)(F)F | 37.2 nM | 11.6 nM | 5460 nM | 2650 nM | > 1000 nM | 275 nM | 5 nM |  |  |  |  |  |  |  |  |
| O=S(=O)(Nc1ncnc2cc(N3CCN(Cc4ccccc4-c4ccc(Cl)cc4)CC3)ccc12)c1ccc(N[C@H](CCN2CCOCC2)CSc2ccccc2)c(S(=O)(=O)C(F)(F)F)c1 | 149 nM | 22.4 nM | > 10000 nM | > 10000 nM | > 1000 nM | > 1000 nM | 81 nM |  |  |  | 630 nM | 820 nM | 400 nM |  |  |
